According to paper PMC2859510 (The Journal of Biological Chemistry, 2010):
pIC50: −log10 of the molar value. Entries after “also recorded” stand apart in the source; their conditions may differ. Where no end group is shown, it is not given here.

Tests used:
GST-NEMO-(2–200) = GST-NEMO-(2–200) (UniProt Q9Y6K9); assay: AlphaScreen or HTRF
IKK-2 (Ser^181); IκBα = assay type: cell-based, patients with rheumatoid arthritis; conditions: RASF, peptide 1 h before 1 ng/ml IL-1β 10 min; IKK-2 11-mer
Method in brief: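 Rheumatoid arthritis synovial fibroblasts were exposed to peptide for 1 h, then to 1 ng/ml IL-1β for 10 min. The same lysates also served the kinase assay. Proteins were separated by SDS-PAGE and transferred to PVDF. Membranes were probed 2 h at 25 °C with anti-phospho-IKK-1(Ser180)/IKK-2(Ser181) or anti-IκBα, then with secondary Ab for 1 h. Bands were read by infrared imaging.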

[1] = target: GST-NEMO-(2–200) and IKK-2-FLAG (Homo sapiens, UniProt Q9Y6K9); assay: Alphascreen binding assay, recombinant NEMO and IKK-2; conditions: pH 7.4, read-out: inhibition of NEMO-IKK-2 interaction at 100 μM, Alphascreen
GST-NEMO-(2–200) and IKK-2-FLAG, sequence (Q9Y6K9 2-200): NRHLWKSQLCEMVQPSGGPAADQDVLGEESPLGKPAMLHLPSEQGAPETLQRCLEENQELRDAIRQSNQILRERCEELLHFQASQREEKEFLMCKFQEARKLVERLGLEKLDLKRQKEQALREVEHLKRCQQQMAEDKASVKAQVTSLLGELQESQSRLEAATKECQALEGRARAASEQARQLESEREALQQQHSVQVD
Method in brief: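 GST-NEMO-(2–200) (2 nM) and C-terminal FLAG-tagged full-length IKK-2 (2 nM) were incubated 30 min at room temperature in buffer containing 50 mM HEPES pH 7.4, 0.01% BSA, 0.0005% Tween 20 and 1 mM DTT. Unlabeled competitor peptides were titrated in for 30 min. Glutathione donor and anti-FLAG acceptor beads were added, overnight at room temperature, then Alphascreen read. Mean ± S.E. of four independent experiments.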

NEMO-IKK-2 complex = assay: Immunoprecipitation of the IKK complex with anti-NEMO from RASF; assay type: cell-based, patients with rheumatoid arthritis; conditions: 150 μM WT or mutant peptide, 30 min, then 1 ng/ml IL-1β 10 min; IKK-2 11-mer
Method in brief: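 Fibroblasts were given 150 μM WT or mutant peptide for 30 min, then 1 ng/ml IL-1β for 10 min at 37 °C. Cells were lysed in 20 mM Tris pH 7.6, 150 mM NaCl, 0.5% NP-40, PMSF, protease and phosphatase inhibitors. From 50 μg lysate, the complex was pulled down with anti-NEMO mAb for 1 h, then Protein A beads for 1 h. Precipitates and inputs were blotted under reducing SDS-PAGE and read by infrared imaging. Runs were repeated 2–4 times.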

NF-κB reporter gene [2] = conditions: proinflammatory stimuli (TNF-α); cited from earlier work
LPS-stimulated PBMC = assay: LPS-induced TNF-α and IL-6 production in PBMC; assay type: cell-based, human; conditions: pretreated 2 h, 10 ng/ml LPS 18 h, IKK-2 11-mer, Fig. 1A/data not shown
Method in brief: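 PBMC were Ficoll-isolated from heparinized healthy-donor blood and kept in DMEM with 5% endotoxin-free FBS and pen/strep. They were plated at 2.5 × 10^5 cells/well and given rising peptide doses for 2 h. Then 10 ng/ml LPS or vehicle was added for 18 h, at 1% DMSO final. TNF-α and IL-6 were read by MSD, IC50 fitted, and viability checked by Alamar Blue. Data are % of LPS-stimulated cells, mean ± S.D.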

NF-κB reporter gene [3] = conditions: cited from earlier work
unstimulated RASF = assay: Basal IL-6 production in RASF; assay type: cell-based, patients with rheumatoid arthritis; conditions: pretreated 2 h, vehicle 18 h, IKK-2 11-mer
Method in brief: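 Commercial RASF were seeded at 1.5 × 10^4 cells/well in high-glucose DMEM with 15% defined bovine serum and 50 μg/ml gentamicin, attached overnight, then switched to DMEM with 1% serum. Cells were pretreated 2 h with increasing test compound concentrations, then given vehicle for 18 h. Secreted IL-6 was measured by MSD; cytotoxicity by Alamar Blue. Expressed as % of untreated cells; mean ± S.D., ≥3 determinations.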

NEMO-IKK-2 interactions = assay: In situ proximity ligation assay, NEMO-IKK-2 interactions in RASF; assay type: cell-based, patients with rheumatoid arthritis; conditions: data not shown
Method in brief: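 RASF on culture slides (2.5 × 10^4 cells/well, DMEM 10% FBS, overnight 37 °C) were moved to serum-free DMEM with 1% DMSO or test compound for 30 min. Cells were fixed (4% paraformaldehyde), permeabilized (0.1% Triton X-100), and blocked. They were then incubated overnight at 4 °C with anti-NEMO plus anti-IKK-2 Abs, then with oligonucleotide-linked probes (1 h, 37 °C), followed by ligation and amplification. Counterstained with Hoechst and imaged at ×20; signals/cell averaged per image.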

[4] = tested on: bovine nasal cartilage explant cultures; assay type: cell-based; conditions: data not shown
IL-1β-stimulated RASF = assay: IL-1β-induced IL-6 production in RASF; assay type: cell-based, patients with rheumatoid arthritis; conditions: pretreated 2 h, 1 ng/ml IL-1β 18 h, 1% serum, IKK-2 11-mer
Method in brief: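 Fibroblasts were grown in high-glucose DMEM with 15% defined bovine serum and 50 μg/ml gentamicin. They were seeded at 1.5 × 10^4 cells/well, attached overnight, then moved to DMEM with 1% serum. Cells got rising peptide doses for 2 h, then 1 ng/ml IL-1β for 18 h. Secreted IL-6 was read by MSD, IC50 fitted, and viability checked by Alamar Blue. Data are % of stimulated cells, mean ± S.D. of ≥3 determinations.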

IRAK-1, TAK-1, IκBα, p65 = assay: NF-κB signaling intermediates in IL-1β-stimulated RASF; assay type: cell-based, patients with rheumatoid arthritis; conditions: then 1 ng/ml IL-1β 10 min; for IRAK-1 fate (disappearance of band) / TAK-1 phosphorylation: 30 min
Method in brief: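 Fibroblasts were given peptide for 30 min, then 1 ng/ml IL-1β for 10 min at 37 °C. Lysis used Tris pH 7.6 / NaCl / 0.5% NP-40 buffer with protease and phosphatase inhibitors, with protein measured by Bradford. Blots were run by SDS-PAGE and PVDF transfer, with primary Abs 2 h at 25 °C (anti-IRAK-1, anti-phospho-TAK-1, anti-p65) and secondary Ab 1 h. Tubulin served as loading control.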

unstimulated PBMC = assay: Basal TNF-α and IL-6 production in PBMC; assay type: cell-based, human; conditions: pretreated 2 h, vehicle 18 h, IKK-2 11-mer
Method in brief: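 Human PBMC from heparinized healthy-donor blood were isolated by Ficoll, plated at 2.5 × 10^5 cells/well in DMEM with 5% endotoxin-free FBS and penicillin/streptomycin. Cells were pretreated 2 h with increasing test compound concentrations, then given vehicle for 18 h (1% DMSO final). TNF-α and IL-6 were measured by MSD; cytotoxicity by Alamar Blue. Expressed as % of untreated cells; mean ± S.D., ≥3 determinations.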

NEMO-(2-200) = NEMO-(2-200) (UniProt Q9Y6K9); assay: fluorescence polarisation
NEMO-(2-200), sequence (Q9Y6K9 2-200): as above

[5] = target: GST-NEMO-(2–200) and biotinylated IKK-1/2 chimeric 44-mer peptide (Homo sapiens, UniProt Q9Y6K9); assay: Time-resolved FRET binding assay
GST-NEMO-(2–200) and biotinylated IKK-1/2 chimeric 44-mer peptide, sequence (Q9Y6K9 2-200, change not shown): as the sequence (Q9Y6K9 2-200) above

IKK complex = assay: Native PAGE / Western blot: release of IKK-2 from an IKK complex in RASF; assay type: cell-based, patients with rheumatoid arthritis; conditions: 30 min peptide, then IL-1β 10 min, IKK-2 11-mer

GST-NEMO-(2–200), sequence (Q9Y6K9 2-200): as above

Substance: Antennapedia homeodomain-conjugated IKK-2 11-mer NBD peptide (WT)
- pIC50 (GST-NEMO-(2–200)): < 4.00
- percent inhibition at 100 μM (GST-NEMO-(2–200)): 40%

Substance: DRQIKIWFQNRRMKWKKTALDWSWLQTE [WT NBD peptides]
- IKK-2 phosphorylation at Ser^181 (IKK-2 (Ser^181); IκBα): inhibited
- IκBα degradation (IKK-2 (Ser^181); IκBα): inhibited
- inhibition at 100 µM [1]: 40%
- relative concentration of IKK-2 in the immunoprecipitated complex (NEMO-IKK-2 complex): no significant effect
- NF-κB reporter gene activity, stimulated (NF-κB reporter gene [2]): inhibited NF-κB reporter gene activity
- LPS-induced production of IL-6 (LPS-stimulated PBMC): completely blocked
- NF-κB reporter gene activity, basal (NF-κB reporter gene [3]): did not inhibit basal reporter gene activity
- basal IL-6 production, RASF (unstimulated RASF): neither WT nor mutant NBD peptides had an inhibitory effect; also recorded: slight increase in basal cytokine production
- NEMO-IKK-2 interactions (PLA), unstimulated (NEMO-IKK-2 interactions): inhibited NEMO-IKK-2 interactions in unstimulated cells
- cytokine-induced release of glycosaminoglycans [4]: inhibited
- IL-1β-induced IL-6 production (IL-1β-stimulated RASF): completely blocked
- IRAK-1 fate (disappearance of band) (IRAK-1, TAK-1, IκBα, p65): no effect
- TAK-1 phosphorylation (IRAK-1, TAK-1, IκBα, p65): no effect
- IκBα degradation (30 min pretreatment) (IRAK-1, TAK-1, IκBα, p65): inhibited IκBα degradation in a concentration-dependent manner
- basal cytokine production (TNF-α and IL-6), PBMC (unstimulated PBMC): neither WT nor mutant NBD peptides had an inhibitory effect; also recorded: slight increase in basal cytokine production

Substance: IKK-2 45-mer mutant (W739A and W741A) (peptide)
- pIC50 (NEMO-(2-200)): < 6.00
- pIC50 (GST-NEMO-(2–200)): < 6.00

Substance: PAKKSEELVAEAHNLCTLLENAIQDTVREQDQSFTALDWSWLQTE [IKK-2 45-mer]
- pIC50 [5]: 8.15 to 9.00

Substance: TALDASALQTE [mutant NBD peptides]
- IKK-2 phosphorylation at Ser^181 (IKK-2 (Ser^181); IκBα): WT but not mutant NBD peptides inhibited
- IκBα degradation (IKK-2 (Ser^181); IκBα): WT but not mutant NBD peptides inhibited
- release of IKK-2 from IKK complex, IL-1β-treated (IKK complex): WT but not mutant NBD peptides led to the appearance of an IKK-2 band distinct from the complex; also recorded: WT but not mutant NBD peptides resulted in the release of IKK-2
- basal IL-6 production, RASF (unstimulated RASF): neither WT nor mutant NBD peptides had an inhibitory effect
- cytokine-induced release of glycosaminoglycans [4]: WT but not mutant NBD peptides inhibited
- IRAK-1 fate (disappearance of band) (IRAK-1, TAK-1, IκBα, p65): failed
- TAK-1 phosphorylation (IRAK-1, TAK-1, IκBα, p65): failed
- IκBα degradation (30 min pretreatment) (IRAK-1, TAK-1, IκBα, p65): failed to protect IκBα from degradation
- basal cytokine production (TNF-α and IL-6), PBMC (unstimulated PBMC): neither WT nor mutant NBD peptides had an inhibitory effect
